pIC50: −log10 of the molar value. Activity calls are given as the source filed them. The rule behind the calls is not given here. Residues, ends and D or L forms follow the SMILES beside them. *: point of attachment. Cbz = O=C(OCc1ccccc1)*
Assays:
[1] = target: Acidic phospholipase A2 2 (Naja naja) (UniProt P15445); test: Inhibition of Naja naja venom sPLA2 at 10 uM
Procedure, shortened: (§1)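 Radiometric sPLA2 assay on [3H]oleate-labeled, autoclaved E. coli CECT 101 membranes. Enzyme in 100 mM Tris-HCl/1 mM CaCl2, pH 7.5, preincubated 5 min at 37 °C with compound (10 µM) or vehicle. Then 15 min with labeled membranes, stopped with ice-cold BSA (0.07% w/v final). Supernatant radioactivity counted after centrifugation; % inhibition, mean ± SEM, n = 6.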

[2] = target: Phospholipase A2, major isoenzyme (Sus scrofa) (UniProt P00592); test: Inhibition of pig sPLA2 at 10 uM
Procedure, shortened: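 sPLA2 (human recombinant synovial group IIA; porcine pancreatic group IB) in 100 mM Tris-HCl/1 mM CaCl2, pH 7.5, preincubated 5 min at 37 °C with compound (10 µM) or vehicle. 15 min incubation with [3H]oleate-labelled autoclaved E. coli membranes as substrate. Stopped with ice-cold BSA (0.07% final), centrifuged, supernatant radioactivity counted. Mean ± SEM, n = 6.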

[3] = target: T1, Phospholipase A2 (Apis mellifera) (UniProt P00630); test: Inhibition of bee venom sPLA2 at 10 uM; procedure, shortened: as §1
T1 sequence (whole entry): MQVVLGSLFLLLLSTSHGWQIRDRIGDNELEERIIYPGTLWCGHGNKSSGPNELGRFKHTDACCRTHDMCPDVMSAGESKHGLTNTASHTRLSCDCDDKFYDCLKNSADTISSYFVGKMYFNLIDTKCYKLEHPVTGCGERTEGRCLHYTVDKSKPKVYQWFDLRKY

[4] = system: RAW264.7; test: Inhibition of NF-kappaB DNA binding in LPS-stimulated mouse RAW264.7 cells; type: cell-based
Procedure, shortened: (§2)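 EMSA: RAW 264.7 cells (1.5 × 10^6/well) preincubated 30 min with compound, then LPS (1 µg/mL) for 1 h. Nuclear extracts (6 µg) incubated on ice for 15 min with 32P-end-labelled consensus NF-κB oligonucleotide and poly(dI-dC), pH 8.0. Complexes resolved on native 6% PAGE and detected by autoradiography. Two independent experiments.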

[5] = system: RAW264.7; test: Inhibition of mPGES1 expression in LPS-stimulated mouse RAW264.7 cells after 2 hrs by Western blot analysis; type: functional, cell-based
[6] = system: RAW264.7; test: Inhibition of COX2 expression in LPS-stimulated mouse RAW264.7 cells after 2 hrs by Western blot analysis; type: functional, cell-based
[7] = system: RAW264.7; test: Inhibition of PGE2 production in LPS-stimulated mouse RAW264.7 cells at 1 uM after 2 hrs; type: functional
Procedure, shortened: (§3)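 Post-induction phase: RAW264.7 cells that had already expressed COX-2 and mPGES-1 after LPS stimulation were given compound for 2 h in fresh medium supplemented with arachidonic acid. PGE2 in supernatants was quantified by radioimmunoassay. Mean ± SEM, n = 6.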

[8] = species: Mus musculus; test: Inhibition of COX2 expression in zymosan-stimulated Swiss mouse air pouch model after 24 hrs; type: functional, organism-based
Procedure, shortened: (§4)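 Female Swiss mice (25-30 g) air pouch; six days after initial air injection, 1 mL of 1% (w/v) zymosan in saline injected into pouch, compound given intrapouch at the same time. Exudate collected after 24 h; cell pellets analysed by Western blot for COX-2, mPGES-1 and β-actin. Densitometry expressed as percentage of zymosan control band intensity.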

[9] = system: RAW264.7; test: Inhibition of PGE2 production in LPS-stimulated mouse RAW264.7 cells at 1 uM after 18 hrs; type: functional
Procedure, shortened: (§5)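 RAW 264.7 macrophages (1.5 × 10^6 cells/mL) co-incubated with E. coli 0111:B4 LPS (1 µg/mL) and compound or vehicle at 37 °C (induction phase). PGE2 in supernatants measured by radioimmunoassay; MTT reduction checked cytotoxicity. Mean ± SEM, n = 6; IC50 from at least four concentrations.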

[10] = species: Mus musculus; test: Decrease of mPGES1 expression in zymosan-stimulated Swiss mouse air pouch model after 24 hrs; type: functional, organism-based; procedure, shortened: as §4
[11] = system: RAW264.7; test: Inhibition of NF-kappaB DNA binding in LPS-stimulated mouse RAW264.7 cells at 1 uM; type: cell-based; procedure, shortened: as §2
[12] = system: RAW264.7; test: Inhibition of PGE2 production in LPS-stimulated mouse RAW264.7 cells at 10 uM after 18 hrs; type: functional; procedure, shortened: as §5
[13] = system: RAW264.7; test: Inhibition of PGE2 production in LPS-stimulated mouse RAW264.7 cells after 18 hrs; type: functional, cell-based; details: RAW264.7, 18 h; procedure, shortened: as §5
[14] = system: THP-1; test: Inhibition of COX2 expression in LPS-stimulated human THP1 cells at 1 uM by Western blot analysis; type: functional, cell-based
Procedure, shortened: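 THP-1 human monocytic cells (1 × 10^6 cells/mL, RPMI with 10% FBS) incubated 18 h with LPS (1 µg/mL) plus compound. Lysates taken, total fraction (30 µg protein) run on SDS-15% PAGE, then blotted with polyclonal anti-COX-2 (1/200), peroxidase secondary and chemiluminescence detection.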

[15] = system: RAW264.7; test: Inhibition of PGE2 production in LPS-stimulated mouse RAW264.7 cells at 10 uM after 2 hrs; type: functional; procedure, shortened: as §3
[16] = system: RAW264.7; test: Inhibition of NF-kappaB DNA binding in LPS-stimulated mouse RAW264.7 cells at 10 uM; type: cell-based; procedure, shortened: as §2

Sequence of Phospholipase A2, major isoenzyme (Sus scrofa) (P00592 23-146 limits assumed): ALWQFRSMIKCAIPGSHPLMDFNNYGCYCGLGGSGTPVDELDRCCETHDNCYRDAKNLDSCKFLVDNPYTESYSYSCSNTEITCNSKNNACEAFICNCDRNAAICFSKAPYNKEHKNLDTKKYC
Sequence of Acidic phospholipase A2 2 (Naja naja) (P15445 whole entry): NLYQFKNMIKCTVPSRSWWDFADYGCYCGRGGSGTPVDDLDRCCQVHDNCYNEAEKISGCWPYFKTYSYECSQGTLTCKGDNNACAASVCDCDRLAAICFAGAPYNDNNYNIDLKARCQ

Structure (SMILES)	inhibition [1]	inhibition [2]	inhibition [3]	other results
CCc1c(CC(N)=O)c2cc(OCCCP(=O)(O)O)ccc2n1Cc1ccccc1	2.7%	6.8%	0%	Activity [4]: inactive
C[C@@H]1C[C@H]2[C@@H]3CCC4=CC(=O)C=C[C@]4(C)[C@@]3(F)[C@@H](O)C[C@]2(C)[C@@]1(O)C(=O)CO [DEXAMETHASONE]	–	–	–	Activity [5]: Active; Activity [6]: Active; Activity [7]: 0.21 ng/mL; Activity [8]: Active; Activity [9]: 3.4 ng/mL; Activity [10]: Active
O=C1OC(O)C(c2ccc(Oc3ccccc3)cc2)=C1Br (stereo not drawn)	1%	7.8%	2.1%	–
O=C1OC(O)C(c2ccc3ccccc3c2)=C1Br (stereo not drawn)	9.2%	27.7%	14.7%	–
O=C1OC(O)C(c2ccc(-c3ccccc3)cc2)=C1Br (stereo not drawn)	7.5%	26%	14.4%	–
O=C1OC(O)C(c2cccc3c2Sc2ccccc2S3)=C1Br (stereo not drawn)	1.5%	0%	0%	–
CC(=O)O[C@@H]1O[C@@H](C2=CC(=O)OC2O)C[C@@H]2[C@@H]1CC[C@H]1[C@@]2(C)CC[C@H]2C(C)(C)CCC[C@]12C (stereo partly drawn) [PETROSASPONGIOLIDE M]	5.4%	11.4%	60.8%	Activity [7]: 0.22 ng/mL; Activity [11]: Active; Activity [9]: 7.3 ng/mL
O=C1OC(O)C(c2cc3ccccc3s2)=C1Br (stereo not drawn)	3.4%	18.7%	0%	Activity [12]: 6.7 ng/mL; Activity [5]: Dose-dependent effect; Activity [6]: inactive; Activity [7]: 0.23 ng/mL; Activity [9]: 10.7 ng/mL; pIC50 [13]: 5.74; Activity [14]: inactive; Activity [4]: Dose-dependent effect; Activity [10]: Active; Activity [15]: 0.22 ng/mL
O=C1OC(O)C(c2csc3ccccc23)=C1Br (stereo not drawn)	15.4%	33.5%	9.8%	–
CCCCc1ccc(C2=C(Br)C(=O)OC2O)cc1 (stereo not drawn)	26%	35.1%	32.9%	–
CC(C)C[C@@H](C=O)NC(=O)[C@H](CC(C)C)NC(=O)[C@H](CC(C)C)NC(=O)OCc1ccccc1 (Cbz-Leu-Leu-Leu-aldehyde)	–	–	–	Activity [16]: Active
O=C1OC(O)C(c2ccc3ccccc3c2)=C1c1ccc2ccccc2c1 (stereo not drawn)	9.1%	22.5%	25.2%	–
CS(=O)(=O)Nc1ccc([N+](=O)[O-])cc1OC1CCCCC1 [NS-398]	–	–	–	Activity [15]: 0.07 ng/mL
O=C1OC(O)C(c2cccc3ccccc23)=C1Br (stereo not drawn)	8.6%	13.7%	0%	–
O=C1OC(O)C(c2cccc3c2oc2ccccc23)=C1Br (stereo not drawn)	0%	38.6%	20.4%	–

Source: ChEMBL document CHEMBL1147139, “Synthesis and pharmacological evaluation of a selected library of new potential anti-inflammatory agents bearing the gamma-hydroxybutenolide scaffold: a new class of inhibitors of prostanoid production through the selective modulation of microsomal prostaglandin E synthase-1 expression” (J Med Chem, 2007)
